Laboratory results as given in PubChem BioAssay.
The source made the active and inactive calls.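 Rule for the calls, unless noted: active = NADPH fluorescence slope more negative than the mean of all samples by about 3 SD, 99.7% confidence; inactive = the rest.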

Tests used:
[1] = inhibitors of TNFa-induced NFkB p65 translocation, primary screen, imaging, HUVEC, MLSMR starter and 10KST1 sets (AID 438;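 active = inhibition above 20% together with a positive visual image hit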;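 note: compound added about 3h40 before a 20 min TNFalpha stimulation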;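 for inhibition: signal is the nuclear over cytoplasmic p65 intensity ratio per well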); settings: HUVEC TNFa-induced p65 nuclear translocation; cell count: measured here: nuclei count (cytotoxicity indicator), at 2.08 µM; inhibition: at 2 µM, stronger effect = higher value, 0% TNFa-plus-vehicle, 100% no-TNFa wells
[2] = inhibitors of E-selectin induction by TNFa, primary screen, imaging, HUVEC, immunofluorescence, MLSMR starter and 10KST1 sets (AID 487;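 active = visually confirmed hit in the image check and inhibition above 20%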;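 for inhibition: signal is fraction of cell area covered by stained E-selectin grains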;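 for nuclei count: 100% = median nuclei count of all wells on the same plate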); settings: HUVEC TNFalpha-induced E-selectin immunofluorescence imaging, at 2 µM; inhibition: stronger effect = higher value; nuclei count: measured here: cell number, toxicity
[3] = DUSP6 inhibitors restoring Erk phosphorylation by chemical complementation, primary imaging in DUSP6-transfected HeLa (AID 609;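 active = compounds giving at least 50% inhibition in the cell-based MKP-3 phosphatase rescue imaging test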;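 for inhibition: phospho-Erk level distribution per well compared with pooled transfected vehicle control wells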); settings: HeLa MKP-3 transfected, phospho-Erk imaging KS statistic, at 10 µM, cells stimulated with TPA for 15 min
[4] = biological target: Dual specificity protein phosphatase 6 (Homo sapiens) (UniProt Q16828); assay: as above; settings: HeLa MKP-3 transfected, phospho-Erk imaging KS statistic; at 10 µM; stronger effect = higher value; cells stimulated with TPA for 15 min
Chain of Dual specificity protein phosphatase 6 (Homo sapiens) (Q16828 whole entry, looked up): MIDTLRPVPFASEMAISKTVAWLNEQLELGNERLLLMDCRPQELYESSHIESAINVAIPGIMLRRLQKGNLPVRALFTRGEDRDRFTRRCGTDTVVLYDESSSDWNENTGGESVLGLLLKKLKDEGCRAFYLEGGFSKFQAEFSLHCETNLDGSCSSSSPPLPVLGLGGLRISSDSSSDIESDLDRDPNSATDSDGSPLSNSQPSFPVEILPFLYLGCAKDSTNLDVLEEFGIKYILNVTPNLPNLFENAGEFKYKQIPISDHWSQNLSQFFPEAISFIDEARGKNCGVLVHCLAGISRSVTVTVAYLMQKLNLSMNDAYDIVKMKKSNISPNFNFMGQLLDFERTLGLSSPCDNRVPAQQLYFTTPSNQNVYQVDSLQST

[5] = biological target: Voltage-gated potassium channel subunit beta-2 (Rattus norvegicus) (UniProt P62483); assay: KvBeta enzyme negative modulators, primary screen, biochemical, NADPH fluorescence (AID 622;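 active = fluorescence slope higher than the sample average by over 3 SD, cut at about -0.22 in these data, passing the limit was not always enough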;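 note: slope of raw intensity against log time taken from 70 to 1610 s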); settings: recombinant KvBeta, 4-cyanobenzaldehyde reduction, at 10 µM, stronger effect = higher value
Chain of Voltage-gated potassium channel subunit beta-2 (Rattus norvegicus) (P62483 whole entry, looked up): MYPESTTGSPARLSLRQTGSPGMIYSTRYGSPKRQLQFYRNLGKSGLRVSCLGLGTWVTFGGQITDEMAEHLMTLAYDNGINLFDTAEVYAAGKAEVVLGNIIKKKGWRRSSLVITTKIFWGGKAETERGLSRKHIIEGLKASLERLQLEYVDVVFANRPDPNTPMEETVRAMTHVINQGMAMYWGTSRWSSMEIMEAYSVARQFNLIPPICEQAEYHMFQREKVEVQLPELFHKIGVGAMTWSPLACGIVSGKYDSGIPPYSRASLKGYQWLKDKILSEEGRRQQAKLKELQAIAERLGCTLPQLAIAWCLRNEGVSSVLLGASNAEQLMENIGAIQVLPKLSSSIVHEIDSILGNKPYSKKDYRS

[6] = biological target: Voltage-gated potassium channel subunit beta-2 (Rattus norvegicus) (UniProt P62483); assay: KvBeta positive modulators, primary screen, biochemical, NADPH fluorescence (AID 623); settings: Recombinant KvBeta, NADPH fluorescence decrease slope, 10 min; at 10 µM; stronger effect = lower value;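 note: fluorescence intensity change per second fitted from 20 to 320 s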
[7] = biological target: Muscarinic acetylcholine receptor M4 (Homo sapiens) (UniProt P08173); assay: compounds altering M4/GIRK thallium flux, either direction, primary screen, M4 allosteric agonist project, cell-based, HEK293 M4/GIRK, BTC-AM (AID 625;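 active = fluorescence slope after compound addition differing from the mean of all tested samples at 99.7% confidence, mostly higher but some lower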;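 note: thallium influx through GIRK channels coupled to M4 in HEK293 cells with BTC-AM dye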); settings: at 10 µM, actives lie on both sides
Chain of Muscarinic acetylcholine receptor M4 (Homo sapiens) (P08173 whole entry, looked up): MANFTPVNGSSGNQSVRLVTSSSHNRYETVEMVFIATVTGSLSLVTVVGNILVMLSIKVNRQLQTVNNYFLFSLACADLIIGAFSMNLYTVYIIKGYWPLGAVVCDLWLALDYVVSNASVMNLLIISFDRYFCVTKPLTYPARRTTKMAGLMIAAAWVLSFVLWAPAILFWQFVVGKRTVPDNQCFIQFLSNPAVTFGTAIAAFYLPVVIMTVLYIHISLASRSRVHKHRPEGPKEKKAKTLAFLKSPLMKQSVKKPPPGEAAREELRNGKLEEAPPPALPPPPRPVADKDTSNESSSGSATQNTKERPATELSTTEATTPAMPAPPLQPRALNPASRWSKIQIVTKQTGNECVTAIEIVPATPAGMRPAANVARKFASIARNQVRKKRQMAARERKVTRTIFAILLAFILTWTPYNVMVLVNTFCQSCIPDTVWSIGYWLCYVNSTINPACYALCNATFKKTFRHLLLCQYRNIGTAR
Method in brief: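 assay system = HEK293 cells with M4 receptor and GIRK channels | medium = pH 7.3 thallium assay buffer | doses = 10 µM final, single point | timing = cells overnight at 37 °C, BTC-AM loading 1 h, reads 2 min total | signal = BTC-AM fluorescence, 1 Hz kinetic reads | read-out = post-addition slope, 15–24 s, of baseline-normalized fluorescence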

[8] = inhibitors of larval lipid processing in zebrafish, primary screen, whole organism, PED6 fluorescence, gall bladder and intestine (AID 686;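 active = a full or partial loss of lipid-probe fluorescence in the fish gall bladder, intestine or both, judged by eye; inactive = no fluorescence loss, or compound toxic to the fish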;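 note: larvae 5 to 7 days old with five fish per well; signal comes from phospholipase A2 cleavage of quenched PED6 carried via bile; overnight exposure to compound and PED6 before scoring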); settings: Zebrafish larvae PED6 lipid processing, fluorescence scoring; screened at 20 µM (by protocol)
Method in brief: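 Also added: quenched phospholipase substrate PED6, 100 nM final, ingested by larvae; System: zebrafish larvae, 5-7 d; Quantity: 5 larvae per well; Compound: 20 µM single dose; Schedule: overnight compound and PED6 incubation; Read-out: visual per-well fluorescence inhibition score; Measured by: By-eye fluorescence microscopy; Medium: E3.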

[9] = inhibitors of Chlamydomonas gravitaxis, primary screen, whole organism, Chlamydomonas reinhardtii, WT vs cilia-less mutant, absorbance, 96-well (AID 463189;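 active = inhibition at or above 50% relative to wild type and mutant plate controls; inactive = inhibition below 50%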;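 note: 0% = wild type cc124 cells in DMSO and 100% = ciliumless bld1 mutant cells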); settings: OD600 absorbance, 2 days, at 10 µM, stronger effect = higher value
[10] = measured here: cell density z-score
[11] = measured here: nuclear c-Myc green intensity z-score
[12] = measured here: nuclear pErk red intensity z-score, stronger effect = higher value

Row | SMILES | cell count [1] | inhibition [1] | inhibition [2] | nuclei count [2] | z-score [3, 10] | z-score [3, 11] | z-score [3, 12] | inhibition [4] | fluorescence slope [5] | NADPH fluorescence slope [6] | fluorescence slope [7] | outcome [8] | inhibition [9]
1 | Cc1ccc(C2/C(=C(\O)c3ccc4c(c3)OCCO4)C(=O)C(=O)N2CCCN(C)C)o1 (stereo unspecified) | 360 | -5.9% (inactive) | 24.2% (inactive) | 113% | -1.73 | 0.575 | -0.16 | 14% (inactive) | -0.474 (inactive) | -8.1e-06 (inactive) | 0.00787 (inactive) | inactive | -17.7% (inactive)
2 | Cc1cccn2c(=O)c3cc(C(N)=S)c(=N)n(CCCOC(C)C)c3nc12 | 637 | -5.4% (inactive) | -92.7% (inactive) | 153% | 1.81 | -0.956 | -1.49 | 12.7% (inactive) | -0.447 (inactive) | -3.3e-05 (inactive) | 0.00286 (inactive) | inactive | 145% (active)
3 | CCN(CC)CCN1C(=O)C(=O)/C(=C(/O)c2c(C)[nH]c(C(=O)OC)c2C)C1c1ccc(OC)cc1 (stereo unspecified) | 733 | -1.5% (inactive) | -75.7% (inactive) | 194% | -0.146 | -0.0149 | 0.967 | 0.671% (inactive) | -0.449 (inactive) | -4e-05 (inactive) | 0.00528 (inactive) | inactive | 18.4% (inactive)
4 | CCCCC(=O)C1CCN(Cc2ccccc2)CC1 | 371 | -0.5% (inactive) | 19.3% (inactive) | 177% | 0.378 | 0.471 | 0.337 | -0.584% (inactive) | -0.469 (inactive) | -0.000111 (inactive) | 0.00375 (inactive) | inactive; toxic | 126% (active)
5 | Cc1nnc2n(-c3ccccc3)c(=O)c3c4c(sc3n12)COC(C)(C)C4 | 526 | -14.8% (inactive) | -32.4% (inactive) | 98.4% | 0.218 | -0.0554 | -0.749 | 24% (inactive) | -0.48 (inactive) | 2.3e-05 (inactive) | 0.00589 (inactive) | inactive | 38.4% (inactive)
6 | c1ccc2c(c1)[nH]c1c(N3CCN(C4CCCCC4)CC3)ncnc12 | 601 | -21% (inactive) | -59.2% (inactive) | 172% | 0.663 | -1.44 | -1.01 | 27.4% (inactive) | -0.169 (inactive) | -1.6e-05 (inactive) | 0.00557 (inactive) | inactive | 18.4% (inactive)
7 | O=C(CC1SC2=NCCN2C1=O)Nc1ccccc1 (stereo unspecified) | 693 | -7.8% (inactive) | -79.2% (inactive) | 167% | -0.578 | 0.509 | 0.504 | 18.6% (inactive) | -0.42 (inactive) | -5.8e-05 (inactive) | 0.00447 (inactive) | inactive | -0.757% (inactive)
8 | Clc1ccc(-n2ncc3c(NCc4ccccn4)ncnc32)cc1 | 537 | -14.9% (inactive) | 6.6% (inactive) | 106% | -1.8 | 2.08 | -1.64 | 1.42% (inactive) | -0.374 (inactive) | 5.6e-06 (inactive) | 0.0062 (inactive) | inactive | 0.96% (inactive)
9 | CCOC(=O)Cn1nc(C)c2ccccc2c1=O | 579 | -1.2% (inactive) | -43.5% (inactive) | 154% | 1.29 | -0.0748 | 0.243 | 7.21% (inactive) | -0.515 (inactive) | -0.000104 (inactive) | 0.00507 (inactive) | inactive | -2.22% (inactive)
10 | O=C1C(=O)N(Cc2cccnc2)C(c2ccccn2)/C1=C(/O)c1ccc(F)cc1 (stereo unspecified) | 327 | -1.1% (inactive) | -58.9% (inactive) | 98% | 1.24 | 1.4 | -0.331 | -0.624% (inactive) | -0.462 (inactive) | -3.7e-05 (inactive) | 0.00549 (inactive) | inactive | -9.85% (inactive)
11 | CCN(CC)CCN1C(=O)C(O)=C(C(=O)c2cc3ccccc3o2)C1c1cccnc1 (stereo unspecified) | 423 | -6.8% (inactive) | 14.8% (inactive) | 163% | -0.472 | -0.722 | -0.061 | 3.56% (inactive) | -0.431 (inactive) | -0.000135 (inactive) | 0.00445 (inactive) | inactive | -8.96% (inactive)
12 | CCC(NC(=O)NC1=NCCS1)(C(F)(F)F)C(F)(F)F | 772 | 2.9% (inactive) | -60% (inactive) | 150% | 0.622 | -0.646 | 0.179 | 20.2% (inactive) | -0.433 (inactive) | -7.2e-05 (inactive) | 0.00527 (inactive) | inactive | -2.29% (inactive)
13 | N#CC(C#N)C(c1ccsc1)c1c(-c2ccccc2)[nH][nH]c1=O (stereo unspecified) | 712 | -0.5% (inactive) | -88.8% (inactive) | 169% | 0.118 | -0.0424 | 0.886 | -4.27% (inactive) | -0.495 (inactive) | -6.9e-05 (inactive) | 0.00622 (inactive) | inactive | 3.19% (inactive)
14 | CCNc1sc(C(=O)c2cccs2)c(N)c1C#N | 583 | 0.3% (inactive) | -26.4% (inactive) | 114% | 0.394 | -0.752 | 0.076 | 10.9% (inactive) | -0.442 (inactive) | -4.6e-05 (inactive) | 0.00473 (inactive) | inactive | 24.6% (inactive)
15 | Cc1cc(C)c(C#N)c(OCC(=O)c2ccccc2)n1 | 450 | -5.3% (inactive) | -69% (inactive) | 156% | -0.815 | 1.05 | 0.134 | -3.95% (inactive) | -0.405 (inactive) | -3.4e-05 (inactive) | 0.00481 (inactive) | inactive | -6.74% (inactive)
16 | Cc1cc2c(C)nc(Cc3ccccc3)nc2o1 | 561 | -5.5% (inactive) | -85.6% (inactive) | 149% | -0.156 | 0.673 | 0.277 | 11.9% (inactive) | -0.438 (inactive) | -7.2e-05 (inactive) | 0.00471 (inactive) | inactive | 16.9% (inactive)
17 | COc1ccccc1C1CC(c2ccc(Cl)cc2)Nc2nc(N)nn21 (stereo unspecified) | 404 | 0% (inactive) | -104% (inactive) | 146% | -0.136 | -0.282 | -0.582 | 11.9% (inactive) | -0.459 (inactive) | -0.000104 (inactive) | 0.00483 (inactive) | inactive | -3.22% (inactive)
18 | Cc1ccc(-c2nn(C)c(=O)c3ccccc23)cc1CNC(=O)CSc1nc2ccccc2o1 | 547 | 3.6% (inactive) | 21.6% (inactive) | 106% | -1.01 | 1.51 | 0.619 | 1.98% (inactive) | -0.419 (inactive) | -5.4e-05 (inactive) | 0.00502 (inactive) | inactive | 22.8% (inactive)
19 | COc1ccccc1-c1nnc2n1N=C(c1ccc(O)c(O)c1)CS2 | 485 | 50.9% (active) | -490% (inactive) | 70.4% | 1.36 | -1.29 | -0.603 | -6.48% (inactive) | -0.429 (inactive) | -1.7e-05 (inactive) | 0.00474 (inactive) | inactive | -2.32% (inactive)
20 | CC(=O)N1CCN(C2c3cccc4cccc(c34)C2NS(=O)(=O)c2ccccc2)CC1 (stereo unspecified) | 507 | -0.3% (inactive) | -19.2% (inactive) | 101% | 1.9 | -1.56 | -0.633 | 33.3% (inactive) | -0.462 (inactive) | -4.4e-05 (inactive) | 0.00522 (inactive) | inactive | 30.1% (inactive)
21 | CCCc1cc(NCCN2CCOCC2)n2c(nc3ccccc32)c1C#N | 472 | 0.5% (inactive) | -144% (inactive) | 105% | -1.9 | 2.65 | 0.164 | 1.98% (inactive) | -0.324 (inactive) | 7.2e-06 (inactive) | 0.00729 (inactive) | inactive | -18.9% (inactive)
22 | O=C(NCCC1=CCCCC1)c1ccc(=O)oc1 | 670 | -1.4% (inactive) | 33.5% (inactive) | 163% | -0.394 | -0.165 | 0.265 | -2.29% (inactive) | -0.448 (inactive) | -0.000197 (inactive) | 0.00522 (inactive) | inactive | 20.7% (inactive)
23 | CCOC(=O)CCNc1n[nH]c(=O)[nH]c1=O | 611 | 29.6% (active) | -2.5% (inactive) | 107% | 0.833 | 0.318 | -1.89 | 15.5% (inactive) | -0.497 (inactive) | -1.9e-05 (inactive) | 0.00518 (inactive) | inactive | -1.35% (inactive)
24 | CCCc1nc2n[nH]c(N)c2c2c1COC(C)(C)C2 | 597 | -4% (inactive) | -13.2% (inactive) | 168% | -0.7 | -1.13 | 1.4 | -11.9% (inactive) | -0.369 (inactive) | -3.1e-05 (inactive) | 0.00478 (inactive) | inactive | 10.6% (inactive)
25 | CCc1nc(N2CCOCC2)c(C#N)c2c1CCCC2 | 397 | -6.2% (inactive) | -105% (inactive) | 121% | 0.0216 | 0.691 | -0.389 | 9.42% (inactive) | -0.482 (inactive) | -6.5e-05 (inactive) | 0.00431 (inactive) | inactive | 29.5% (inactive)
26 | CC(C)=CCC(C)(C)CNC(=O)NC1CCCCC1 | 577 | -4.2% (inactive) | -143% (inactive) | 147% | -0.346 | -0.203 | -0.256 | -0.584% (inactive) | -0.459 (inactive) | -0.000111 (inactive) | 0.00622 (inactive) | inactive | 19.5% (inactive)
27 | CCCOc1ccccc1C(=O)NCCCC(=O)O | 697 | 10.3% (inactive) | -31.2% (inactive) | 137% | 0.264 | 0.35 | -1.68 | 1.63% (inactive) | -0.447 (inactive) | -6.8e-05 (inactive) | 0.00573 (inactive) | inactive | 23.9% (inactive)
